{"source": "ChEMBL document CHEMBL5154713", "about": "“Illuminating a Dark Kinase: Structure-Guided Design, Synthesis, and Evaluation of a Potent Nek1 Inhibitor and Its Effects on the Embryonic Zebrafish Pronephros” (J Med Chem, 2022)", "key": {"[1]": {"biological_target": "Serine-protein kinase ATM (Homo sapiens) (UniProt Q13315)", "sequence (Q13315 whole entry)": "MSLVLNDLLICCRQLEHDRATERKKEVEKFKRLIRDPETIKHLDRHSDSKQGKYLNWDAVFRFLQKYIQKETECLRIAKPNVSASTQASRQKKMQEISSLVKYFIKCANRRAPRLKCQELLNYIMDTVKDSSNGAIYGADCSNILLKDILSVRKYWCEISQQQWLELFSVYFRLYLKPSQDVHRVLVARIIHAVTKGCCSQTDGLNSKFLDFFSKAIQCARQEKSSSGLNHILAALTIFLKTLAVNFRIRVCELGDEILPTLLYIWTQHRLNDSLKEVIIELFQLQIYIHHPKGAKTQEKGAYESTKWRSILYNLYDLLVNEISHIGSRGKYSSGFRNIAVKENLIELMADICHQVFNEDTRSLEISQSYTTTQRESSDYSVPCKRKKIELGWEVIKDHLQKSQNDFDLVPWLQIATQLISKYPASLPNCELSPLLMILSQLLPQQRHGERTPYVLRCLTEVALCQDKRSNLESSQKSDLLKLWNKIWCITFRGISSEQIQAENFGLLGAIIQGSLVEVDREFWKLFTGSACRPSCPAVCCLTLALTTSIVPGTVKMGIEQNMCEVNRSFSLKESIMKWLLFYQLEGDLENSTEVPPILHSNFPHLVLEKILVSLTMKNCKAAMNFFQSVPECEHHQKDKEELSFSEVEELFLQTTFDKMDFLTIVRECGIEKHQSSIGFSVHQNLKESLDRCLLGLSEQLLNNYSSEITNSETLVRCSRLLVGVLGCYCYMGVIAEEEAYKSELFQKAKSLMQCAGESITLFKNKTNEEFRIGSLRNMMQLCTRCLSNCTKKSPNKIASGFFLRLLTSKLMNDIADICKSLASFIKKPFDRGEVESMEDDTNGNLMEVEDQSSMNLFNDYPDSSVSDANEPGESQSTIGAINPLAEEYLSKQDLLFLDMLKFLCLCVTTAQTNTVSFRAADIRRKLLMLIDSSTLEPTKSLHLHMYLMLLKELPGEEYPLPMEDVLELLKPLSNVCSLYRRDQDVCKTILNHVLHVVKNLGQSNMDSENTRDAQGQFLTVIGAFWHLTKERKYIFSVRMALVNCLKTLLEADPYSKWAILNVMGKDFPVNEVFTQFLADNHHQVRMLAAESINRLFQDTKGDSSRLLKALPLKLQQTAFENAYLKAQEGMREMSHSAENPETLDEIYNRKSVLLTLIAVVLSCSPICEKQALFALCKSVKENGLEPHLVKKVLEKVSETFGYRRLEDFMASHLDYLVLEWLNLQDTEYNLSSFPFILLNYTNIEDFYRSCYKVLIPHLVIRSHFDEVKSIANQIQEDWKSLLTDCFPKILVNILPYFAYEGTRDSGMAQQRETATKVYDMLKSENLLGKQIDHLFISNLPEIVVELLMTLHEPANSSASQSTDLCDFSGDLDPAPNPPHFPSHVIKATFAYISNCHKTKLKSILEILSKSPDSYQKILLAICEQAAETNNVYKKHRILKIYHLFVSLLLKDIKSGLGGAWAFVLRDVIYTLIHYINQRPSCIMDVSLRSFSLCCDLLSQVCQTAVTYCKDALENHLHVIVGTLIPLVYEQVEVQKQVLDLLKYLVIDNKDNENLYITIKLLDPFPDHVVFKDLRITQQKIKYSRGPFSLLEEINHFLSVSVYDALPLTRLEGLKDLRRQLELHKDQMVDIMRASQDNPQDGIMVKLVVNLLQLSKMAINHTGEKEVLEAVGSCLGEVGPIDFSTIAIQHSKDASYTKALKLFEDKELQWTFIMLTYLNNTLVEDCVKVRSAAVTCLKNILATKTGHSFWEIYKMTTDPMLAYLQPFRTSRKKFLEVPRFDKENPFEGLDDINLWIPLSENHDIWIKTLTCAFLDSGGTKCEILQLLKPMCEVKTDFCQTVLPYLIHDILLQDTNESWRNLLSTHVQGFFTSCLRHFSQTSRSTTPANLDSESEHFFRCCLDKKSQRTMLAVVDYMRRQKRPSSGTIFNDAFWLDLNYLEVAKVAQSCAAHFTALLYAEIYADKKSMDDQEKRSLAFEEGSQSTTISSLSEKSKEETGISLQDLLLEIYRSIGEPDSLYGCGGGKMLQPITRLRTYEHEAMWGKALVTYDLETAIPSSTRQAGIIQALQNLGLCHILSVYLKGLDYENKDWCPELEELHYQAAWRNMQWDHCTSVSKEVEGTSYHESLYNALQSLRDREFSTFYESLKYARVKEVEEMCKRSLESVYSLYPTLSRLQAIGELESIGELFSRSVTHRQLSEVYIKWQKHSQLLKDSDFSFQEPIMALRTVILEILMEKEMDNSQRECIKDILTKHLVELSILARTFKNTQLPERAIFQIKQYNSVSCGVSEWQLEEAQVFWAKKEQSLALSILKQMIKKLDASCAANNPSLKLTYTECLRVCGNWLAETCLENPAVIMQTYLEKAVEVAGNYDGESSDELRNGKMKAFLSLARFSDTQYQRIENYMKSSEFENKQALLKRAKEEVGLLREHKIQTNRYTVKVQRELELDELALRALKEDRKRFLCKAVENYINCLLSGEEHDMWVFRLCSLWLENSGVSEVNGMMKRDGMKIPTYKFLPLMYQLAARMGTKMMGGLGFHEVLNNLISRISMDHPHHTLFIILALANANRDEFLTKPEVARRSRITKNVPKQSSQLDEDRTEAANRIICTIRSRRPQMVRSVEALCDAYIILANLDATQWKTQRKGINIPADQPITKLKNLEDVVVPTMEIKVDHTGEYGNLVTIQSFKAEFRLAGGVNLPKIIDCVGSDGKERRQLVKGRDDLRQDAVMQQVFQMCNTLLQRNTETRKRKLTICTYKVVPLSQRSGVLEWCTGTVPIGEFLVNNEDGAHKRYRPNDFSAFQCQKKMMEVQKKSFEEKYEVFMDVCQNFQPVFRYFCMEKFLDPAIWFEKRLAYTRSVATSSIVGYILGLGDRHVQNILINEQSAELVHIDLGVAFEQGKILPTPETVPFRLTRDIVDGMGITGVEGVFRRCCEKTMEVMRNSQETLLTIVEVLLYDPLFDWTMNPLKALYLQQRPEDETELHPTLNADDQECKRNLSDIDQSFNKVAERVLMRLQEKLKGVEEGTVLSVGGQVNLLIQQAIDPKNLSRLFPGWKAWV", "assay": "Inhibition of human full length recombinant ATM assessed as residual activity at 1 uM using GST-cMyc-p53 as substrate incubated for 40 mins in presence of ATP by HTRF assay relative to control"}, "[2]": {"biological_target": "Protein-tyrosine kinase 6 (Homo sapiens) (UniProt Q13882)", "sequence (Q13882 whole entry, looked up)": "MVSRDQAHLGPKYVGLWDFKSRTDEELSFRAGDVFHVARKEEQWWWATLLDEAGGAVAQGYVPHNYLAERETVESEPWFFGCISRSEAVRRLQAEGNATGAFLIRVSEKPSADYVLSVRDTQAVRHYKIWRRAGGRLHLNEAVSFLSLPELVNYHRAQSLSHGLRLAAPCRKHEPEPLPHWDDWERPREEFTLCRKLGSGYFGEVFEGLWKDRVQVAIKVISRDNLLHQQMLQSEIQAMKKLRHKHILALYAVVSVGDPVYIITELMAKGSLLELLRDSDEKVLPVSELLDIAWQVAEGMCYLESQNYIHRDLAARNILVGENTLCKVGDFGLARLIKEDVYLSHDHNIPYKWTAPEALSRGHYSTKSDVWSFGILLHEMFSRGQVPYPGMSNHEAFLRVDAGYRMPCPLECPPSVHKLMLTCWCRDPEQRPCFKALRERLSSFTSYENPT", "assay": "Inhibition of recombinant full length human BRK assessed as residual activity at 1 uM using poly(Glu, Tyr) 4:1 as substrate incubated for 40 mins in presence of [gamma-33ATP] by scintillation counting based radiometry assay relative to control", "method_in_brief": "(§1)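 Commercial radiometric panel of 50 kinases. Each recombinant human kinase was tested at a single compound concentration of 1 μM. ATP was set within 15 μM of the apparent Km for ATP for each kinase. Residual activity is relative to control and is the mean of two independent experiments.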"}, "[3]": {"biological_target": "Epidermal growth factor receptor (Homo sapiens) (UniProt P00533)", "assay": "Inhibition of human recombinant EGFR (696 to end residues) assessed as residual activity at 1 uM using poly(Glu, Tyr) 4:1 as substrate incubated for 40 mins in presence of [gamma 33P]-ATP by radiometric scintillation counting assay relative to control", "method_in_brief": "as §1"}, "[4]": {"biological_target": "Inhibitor of nuclear factor kappa-B kinase subunit beta (Homo sapiens) (UniProt O14920)", "sequence (O14920 whole entry)": "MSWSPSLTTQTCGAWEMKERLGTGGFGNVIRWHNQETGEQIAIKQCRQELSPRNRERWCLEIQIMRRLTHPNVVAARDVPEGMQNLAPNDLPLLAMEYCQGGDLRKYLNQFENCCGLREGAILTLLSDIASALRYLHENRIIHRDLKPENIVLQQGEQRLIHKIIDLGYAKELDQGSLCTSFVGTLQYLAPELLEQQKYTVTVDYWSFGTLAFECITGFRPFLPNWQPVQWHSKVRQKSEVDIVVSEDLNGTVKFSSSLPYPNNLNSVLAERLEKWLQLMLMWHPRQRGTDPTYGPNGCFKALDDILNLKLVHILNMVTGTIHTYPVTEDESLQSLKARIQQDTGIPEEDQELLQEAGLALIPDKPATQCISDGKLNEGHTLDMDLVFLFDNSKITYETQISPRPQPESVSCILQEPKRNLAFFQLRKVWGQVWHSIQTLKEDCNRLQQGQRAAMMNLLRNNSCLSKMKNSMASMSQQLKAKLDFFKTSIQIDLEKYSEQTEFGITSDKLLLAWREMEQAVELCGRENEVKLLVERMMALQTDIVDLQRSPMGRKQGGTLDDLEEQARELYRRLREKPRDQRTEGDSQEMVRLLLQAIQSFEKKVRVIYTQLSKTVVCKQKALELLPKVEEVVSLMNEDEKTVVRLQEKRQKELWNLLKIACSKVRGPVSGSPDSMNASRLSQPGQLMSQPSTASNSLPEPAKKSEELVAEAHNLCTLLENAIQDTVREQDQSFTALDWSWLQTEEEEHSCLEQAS", "assay": "Inhibition of recombinant human full length IKKbeta assessed as residual activity at 1 uM using peptide as substrate incubated for 40 mins in presence of [gamma 33P]-ATP by radiometric scintillation counting assay relative to control", "method_in_brief": "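Eurofins KinaseProfiler radiometric panel, compound at 1 μM, ATP at 10 μM or within 15 μM of apparent Km. For Nek1 (1−505): 8 mM MOPS pH 7.0, 0.2 mM EDTA, 250 μM peptide, 10 mM Mg acetate, [γ-33P]-ATP, 40 min at room temperature. Stopped with 0.5% phosphoric acid, filtermat spotting, scintillation counting. Mean of two independent experiments.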"}, "[5]": {"biological_target": "T1, Serine/threonine-protein kinase Nek1 (Homo sapiens, UniProt Q96PY6)", "T1 sequence (Q96PY6 whole entry)": "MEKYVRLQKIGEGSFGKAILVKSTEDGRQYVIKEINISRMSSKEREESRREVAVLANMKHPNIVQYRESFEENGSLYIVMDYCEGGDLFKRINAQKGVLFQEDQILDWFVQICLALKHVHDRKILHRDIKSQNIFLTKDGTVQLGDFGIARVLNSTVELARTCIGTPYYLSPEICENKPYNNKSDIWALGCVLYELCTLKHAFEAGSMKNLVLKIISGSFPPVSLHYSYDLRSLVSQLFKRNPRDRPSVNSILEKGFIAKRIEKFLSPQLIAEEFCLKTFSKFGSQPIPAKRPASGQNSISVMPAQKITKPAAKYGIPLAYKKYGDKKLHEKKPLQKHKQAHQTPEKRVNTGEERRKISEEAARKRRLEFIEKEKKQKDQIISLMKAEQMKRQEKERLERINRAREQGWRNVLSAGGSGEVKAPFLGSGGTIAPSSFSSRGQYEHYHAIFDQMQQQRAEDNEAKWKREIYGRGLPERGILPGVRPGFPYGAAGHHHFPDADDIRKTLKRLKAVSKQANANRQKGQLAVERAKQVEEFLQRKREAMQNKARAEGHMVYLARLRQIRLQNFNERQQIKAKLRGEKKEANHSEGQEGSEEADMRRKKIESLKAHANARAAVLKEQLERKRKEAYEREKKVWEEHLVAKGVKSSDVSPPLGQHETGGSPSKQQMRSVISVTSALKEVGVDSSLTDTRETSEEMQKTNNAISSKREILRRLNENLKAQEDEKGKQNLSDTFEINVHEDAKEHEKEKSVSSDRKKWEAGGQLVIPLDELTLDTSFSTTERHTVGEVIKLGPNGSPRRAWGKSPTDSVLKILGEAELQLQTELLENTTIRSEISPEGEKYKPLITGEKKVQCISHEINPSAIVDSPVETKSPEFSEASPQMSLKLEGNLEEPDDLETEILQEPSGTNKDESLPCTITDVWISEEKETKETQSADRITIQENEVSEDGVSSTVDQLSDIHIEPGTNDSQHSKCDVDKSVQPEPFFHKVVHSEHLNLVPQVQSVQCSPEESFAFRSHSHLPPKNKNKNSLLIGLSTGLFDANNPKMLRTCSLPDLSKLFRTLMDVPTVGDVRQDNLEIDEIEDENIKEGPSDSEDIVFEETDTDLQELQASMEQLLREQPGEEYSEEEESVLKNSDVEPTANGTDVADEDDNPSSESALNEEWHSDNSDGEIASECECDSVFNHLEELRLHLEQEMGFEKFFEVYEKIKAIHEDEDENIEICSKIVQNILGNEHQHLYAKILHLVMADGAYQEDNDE", "assay": "Inhibition of human recombinant NEK1 (1 to 505 residues) using ULight-p70 S6K peptide as substrate incubated for 30 mins by LANCE Ultra TR-FRET assay", "method_in_brief": "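Recombinant human Nek1 (1−505, 0.02 nM) in 50 mM HEPES pH 7.5, 1 mM EGTA, 10 mM MgCl2, 0.2 mM DTT, 0.01% Tween20, with 50 nM ULight-p70 S6K peptide and 60 μM ATP, 30 min at 22 °C. Stopped with EDTA plus Eu anti-phospho antibody, 1 h signal development. Ten half-log concentrations from 30 μM (10 μM for some) to 1 nM. Mean of two experiments.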"}, "[6]": {"biological_target": "Serine/threonine-protein kinase mTOR (Homo sapiens) (UniProt P42345)", "assay": "Inhibition of human full length recombinant MTOR assessed as residual activity at 1 uM incubated for 40 mins in presence of [gamma 33P]-ATP by radiometric scintillation counting assay relative to control", "method_in_brief": "as §1"}, "[7]": {"assay": "Permeability across apical to basolateral side in human Caco-2 cells at pH 6.5 to 7.4 by HPLC-MS/MS analysis", "assay_type": "ADME, cell-based", "details": "Caco-2, pH 6.5, read-out: permeability", "method_in_brief": "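Commercial Caco-2 assay, apical-to-basolateral direction at pH 6.5/7.4. Permeability and percent recovery taken from HPLC-MS/MS peak area response. Propranolol, labetalol, colchicine and ranitidine run in parallel as references.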"}, "[8]": {"biological_target": "Casein kinase I isoform gamma-1 (Homo sapiens) (UniProt Q9HCP0)", "assay": "Inhibition of recombinant human CK1gamma1 (25 to 355 residues) assessed as residual activity at 1 uM using KRRRALS(p)VASLPGL as substrate measured after 40 mins in presence of [gamma33P]ATP by radiometric scintillation counting method relative to control", "method_in_brief": "as §1"}, "[9]": {"biological_target": "Glycogen synthase kinase-3 beta (Homo sapiens) (UniProt P49841)", "assay": "Inhibition of human GSK3beta (2 to end residues) assessed as residual activity using YRRAAVPPSPSLSRHSSPHQS(p) EDEEE as substrate at 1 uM incubated for 40 mins in presence of [gamma 33P]-ATP by radiometric scintillation counting assay relative to control", "method_in_brief": "as §1"}, "[10]": {"biological_target": "Protein kinase C eta type (Homo sapiens) (UniProt P24723)", "sequence (P24723 whole entry)": "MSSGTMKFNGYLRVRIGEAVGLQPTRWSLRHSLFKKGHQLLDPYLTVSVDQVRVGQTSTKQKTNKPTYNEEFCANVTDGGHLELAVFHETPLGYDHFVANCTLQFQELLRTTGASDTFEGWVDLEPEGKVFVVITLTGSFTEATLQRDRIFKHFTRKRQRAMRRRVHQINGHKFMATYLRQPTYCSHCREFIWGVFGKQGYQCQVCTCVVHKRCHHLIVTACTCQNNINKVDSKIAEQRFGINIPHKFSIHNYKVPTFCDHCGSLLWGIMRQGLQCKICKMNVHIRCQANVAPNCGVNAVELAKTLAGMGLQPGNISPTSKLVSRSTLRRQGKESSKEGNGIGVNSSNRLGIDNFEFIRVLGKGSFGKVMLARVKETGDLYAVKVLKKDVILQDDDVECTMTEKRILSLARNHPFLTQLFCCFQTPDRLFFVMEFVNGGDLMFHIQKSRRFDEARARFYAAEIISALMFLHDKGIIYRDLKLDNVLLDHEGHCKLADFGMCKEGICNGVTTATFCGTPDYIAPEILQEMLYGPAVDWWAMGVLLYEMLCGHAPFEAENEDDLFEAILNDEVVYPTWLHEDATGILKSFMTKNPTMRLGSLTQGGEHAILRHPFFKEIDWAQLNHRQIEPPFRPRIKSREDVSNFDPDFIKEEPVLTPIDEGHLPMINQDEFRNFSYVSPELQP", "assay": "Inhibition of recombinant human full length PKCeta (2 to end residues) assessed as residual activity at 1 uM using ERMRPRKRQGSVRRRV as substrate incubated for 40 mins in presence of [gamma-33P]-ATP by scintillation counting method relative to control", "method_in_brief": "as §1"}}}
{"molecule": "O=S(=O)(N[C@@H](CO)Cc1c[nH]c2ccccc12)c1ccc(-c2ccnc3[nH]ccc23)cc1", "values": [{"measurement": "Activity", "setting": "[1]", "value": "> 75", "unit": "%"}, {"measurement": "Activity", "setting": "[2]", "value": "> 75", "unit": "%"}, {"measurement": "Activity", "setting": "[3]", "value": "> 75", "unit": "%"}, {"measurement": "Activity", "setting": "[4]", "value": 36.1, "unit": "%"}, {"measurement": "IC50", "setting": "[5]", "value": 330, "unit": "nM"}, {"measurement": "Activity", "setting": "[6]", "value": "> 75", "unit": "%"}, {"measurement": "Papp A→B", "setting": "[7]", "value": 3.4, "unit": "×10⁻⁶ cm/s"}, {"measurement": "Activity", "setting": "[8]", "value": "> 75", "unit": "%"}, {"measurement": "Activity", "setting": "[9]", "value": "> 75", "unit": "%"}, {"measurement": "Activity", "setting": "[10]", "value": "> 75", "unit": "%"}]}
